In article PMC2738612 (Biochemistry, 2009):
Numbering of substitutions follows the chain as printed.

B1: E^321A: rCBD variant, single-point alanine substitution at E^321, module 2 (protein)
chain: APSPIIKFPGDVAPKTDKELAVQYLNTFYGCPKESCNLFVLKDTLKKMQKFFGLPQTGDLDQNTIETMRKPRCGNPDVANYNFFPRKPKWDKNQITYRIIGYTPDLDPETVDDAFARAFQVWSDVTPLRFSRIHDGEADIMINFGRWEHGDGYPFDGKDGLLAHAFAPGTGVGGDSHFDDDELWTLGEGQVVRVKYGNADGEYCKFPFLFNGKEYNSCTDTGRSDGFLWCSTTYNFEKDGKYGFCPHEALFTMGGNAEGQPCKFPFRFQGTSYDSCTTEGRTDGYRWCGTTADYDRDKKYGFCPETAMSTVGGNSEGAPCVFPFTFLGNKYESCTSAGRSDGKMWCATTANYDDDRKWGFCPDQGYSLFLVAAHEFGHAMGLEHSQDPGALMAPIYTYTKNFRLSQDDIKGIQELYGASPDIDLGTGPTPTLGPVTPEICKQDIVFDGIAQIRGEIFFFKDRFIWRTVTPRDKPMGPLLVATFWPELPEKIDAVYEAPQEEKAVFFAGNEYWIYSASTLERGYPKPLTSLGLPPDVQRVDAAFNWSKNKKTYIFAGDKFWRYNEVKKKMDPGFPKLIADAWNAIPDNLDAVVDLQGGGHSYFFKGAYYLKLENQSLKSVKFGSIKSDWLGC
modifications: biotinylated for the microwell assay; left off: His tag, end not stated, state not stated
B2: Y^302A: rCBD variant, single-point alanine substitution at Y^302, module 2 (protein)
chain: B1 chain with Y273A, A292E
modifications: biotinylated for the microwell assay; left off: His tag, end not stated, state not stated
B3: Y^329A: rCBD variant, single-point alanine substitution at Y^329, module 2 (protein)
chain: B1 chain with A292E, Y300A
modifications: biotinylated for the microwell assay; left off: His tag, end not stated, state not stated
B4: F^280A: rCBD variant, single-point alanine substitution at F^280, negative control (protein)
chain: B1 chain with F251A, A292E
modifications: biotinylated for the microwell assay; left off: His tag, end not stated, state not stated
B5: R^368A: rCBD variant, single-point alanine substitution at R^368, module 3 (protein)
chain: B1 chain with A292E, R339A
modifications: biotinylated for the microwell assay; left off: His tag, end not stated, state not stated
B6: F^297A: rCBD variant, single-point alanine substitution at F^297, module 2 (protein)
chain: B1 chain with F268A, A292E
modifications: biotinylated for the microwell assay; left off: His tag, end not stated, state not stated
B7: E^361A: rCBD variant, single-point alanine substitution at E^361, negative control (protein)
chain: B1 chain with A292E, E332A
modifications: biotinylated for the microwell assay; left off: His tag, end not stated, state not stated
B8: Y^381A: rCBD variant, single-point alanine substitution at Y^381, module 3 (protein)
chain: B1 chain with A292E, Y352A
modifications: biotinylated for the microwell assay; left off: His tag, end not stated, state not stated
B9: W^374A: rCBD variant, single-point alanine substitution at W^374, module 3 (protein)
chain: B1 chain with A292E, W345A
modifications: biotinylated for the microwell assay; left off: His tag, end not stated, state not stated
B10: Y^323A: rCBD variant, single-point alanine substitution at Y^323, module 2 (protein)
chain: B1 chain with A292E, Y294A
modifications: biotinylated for the microwell assay; left off: His tag, end not stated, state not stated
B11: Recombinant collagen binding domain (CBD) from human MMP-2, wildtype (domain or fragment)
chain: VVRVKYGNADGEYCKFPFLFNGKEYNSCTDTGRSDGFLWCSTTYNFEKDGKYGFCPHEALFTMGGNAEGQPCKFPFRFQGTSYDSCTTEGRTDGYRWCGTTEDYDRDKKYGFCPETAMSTVGGNSEGAPCVFPFTFLGNKYESCTSAGRSDGKMWCATTANYDDDRKWGFCPDQ
modifications: 15N (or 15N and 13C) labelled for NMR; biotinylated for the microwell assay

What was measured:
MMP-2 CBD modules = settings: cited from earlier work
native type I collagen = test: Surface plasmon resonance binding to immobilized native type I collagen; set-up: species or system rat; settings: 1 µM analyte, Biacore buffer pH 7.4; compared to WT CBD
Summary of the method: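 Native non-pepsin-treated acid-soluble rat tail type I collagen in 10 mM sodium acetate, pH 4.5, was amine-coupled to EDC/NHS-activated CM5 chips at ~3000 RU, then ethanolamine-blocked; an uncoated flow cell served as control. Analytes at 1 µM in 10 mM HEPES, 150 mM NaCl, 0.005% P20, pH 7.4, flowed at 5 µl/min for 6 min. RU were averaged over 5 s before injection end. Chips were regenerated with 6 M guanidine-HCl, with WT CBD run at the start and end of each series.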

[1] = system: gelatin (denatured type I collagen); test: Surface plasmon resonance binding to immobilized gelatin; set-up: species or system rat; settings: 1 µM analyte, Biacore buffer pH 7.4; compared to WT CBD
[2] = molecular target: denatured type I collagen (gelatin), rat tail (rat, UniProt P02454 152-1207; P02466 86-1125); test: SPR
denatured type I collagen (gelatin), rat tail, sequence (P02454 152-1207, chain 1 of 2): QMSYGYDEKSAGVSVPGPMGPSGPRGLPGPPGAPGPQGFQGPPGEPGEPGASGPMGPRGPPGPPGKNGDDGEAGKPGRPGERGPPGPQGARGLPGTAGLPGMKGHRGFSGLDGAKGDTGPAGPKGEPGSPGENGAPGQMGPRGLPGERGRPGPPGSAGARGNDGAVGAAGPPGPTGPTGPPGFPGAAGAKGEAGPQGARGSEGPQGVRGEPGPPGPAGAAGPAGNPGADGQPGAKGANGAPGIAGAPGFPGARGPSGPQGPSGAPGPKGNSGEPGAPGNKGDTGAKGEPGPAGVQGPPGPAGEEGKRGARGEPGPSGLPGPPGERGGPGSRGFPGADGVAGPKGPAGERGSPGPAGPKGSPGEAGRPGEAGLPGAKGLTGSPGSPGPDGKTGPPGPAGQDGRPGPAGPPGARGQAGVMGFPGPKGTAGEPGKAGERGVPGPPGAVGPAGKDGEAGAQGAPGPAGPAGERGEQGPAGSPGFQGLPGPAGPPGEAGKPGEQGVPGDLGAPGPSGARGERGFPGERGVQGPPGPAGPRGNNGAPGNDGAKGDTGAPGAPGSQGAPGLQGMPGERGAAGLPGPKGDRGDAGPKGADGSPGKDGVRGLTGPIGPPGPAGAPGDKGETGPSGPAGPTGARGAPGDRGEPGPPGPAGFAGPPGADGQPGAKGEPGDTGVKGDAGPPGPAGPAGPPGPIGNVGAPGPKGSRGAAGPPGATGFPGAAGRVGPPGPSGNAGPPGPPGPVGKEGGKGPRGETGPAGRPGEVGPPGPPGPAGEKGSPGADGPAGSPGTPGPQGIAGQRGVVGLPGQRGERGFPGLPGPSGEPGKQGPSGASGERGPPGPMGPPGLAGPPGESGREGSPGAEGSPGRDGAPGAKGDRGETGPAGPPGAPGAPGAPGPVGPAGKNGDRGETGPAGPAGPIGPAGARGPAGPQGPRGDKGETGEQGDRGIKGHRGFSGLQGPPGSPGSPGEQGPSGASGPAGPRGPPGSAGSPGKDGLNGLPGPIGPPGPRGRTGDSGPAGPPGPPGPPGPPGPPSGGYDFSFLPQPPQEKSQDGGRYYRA
denatured type I collagen (gelatin), rat tail, sequence (P02466 86-1125, chain 2 of 2): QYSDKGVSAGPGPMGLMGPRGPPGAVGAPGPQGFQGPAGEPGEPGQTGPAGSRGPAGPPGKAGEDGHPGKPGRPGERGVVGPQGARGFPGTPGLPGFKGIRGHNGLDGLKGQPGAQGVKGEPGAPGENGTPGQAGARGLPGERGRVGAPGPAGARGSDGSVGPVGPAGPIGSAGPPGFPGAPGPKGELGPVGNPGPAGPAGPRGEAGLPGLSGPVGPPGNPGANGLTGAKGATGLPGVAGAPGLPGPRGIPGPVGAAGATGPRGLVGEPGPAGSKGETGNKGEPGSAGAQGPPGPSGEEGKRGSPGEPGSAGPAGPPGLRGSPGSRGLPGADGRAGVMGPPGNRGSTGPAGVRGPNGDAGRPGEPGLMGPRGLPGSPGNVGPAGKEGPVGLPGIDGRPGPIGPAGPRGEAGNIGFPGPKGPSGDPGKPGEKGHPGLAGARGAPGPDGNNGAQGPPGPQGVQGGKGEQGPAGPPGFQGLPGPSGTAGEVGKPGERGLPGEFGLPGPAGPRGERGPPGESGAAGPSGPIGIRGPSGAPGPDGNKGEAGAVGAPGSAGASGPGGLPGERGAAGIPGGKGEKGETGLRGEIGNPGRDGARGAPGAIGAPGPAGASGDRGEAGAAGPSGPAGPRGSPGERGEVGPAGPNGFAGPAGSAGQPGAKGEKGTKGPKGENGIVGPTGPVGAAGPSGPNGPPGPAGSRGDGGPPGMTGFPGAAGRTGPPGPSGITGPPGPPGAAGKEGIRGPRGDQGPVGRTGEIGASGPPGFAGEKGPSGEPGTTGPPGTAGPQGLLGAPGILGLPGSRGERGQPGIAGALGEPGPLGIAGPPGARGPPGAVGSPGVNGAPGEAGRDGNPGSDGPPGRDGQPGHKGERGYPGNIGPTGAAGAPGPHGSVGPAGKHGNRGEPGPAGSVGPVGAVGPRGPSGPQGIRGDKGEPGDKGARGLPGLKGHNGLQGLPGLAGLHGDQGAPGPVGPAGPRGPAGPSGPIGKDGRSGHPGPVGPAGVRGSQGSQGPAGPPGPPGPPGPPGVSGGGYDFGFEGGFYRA

Molecule | relative affinity of modules 1 and 2 versus module 3 for collagen-like peptide (MMP-2 CBD modules) | spectral perturbations of isolated CBD module 2 (MMP-2 CBD modules; early NMR study) | binding to native type I collagen (SPR, RU) (native type I collagen) | binding to gelatin / denatured type I collagen (SPR, RU) [1] | Kd [2]
(Pro-Pro-Gly)6 | modules 1 and 2 have higher affinity | spectral perturbations of the surface-exposed aromatic residues Phe21, Tyr38, Trp40, Tyr47, Tyr53 and Phe55, as well as the neighboring Gly33-Gly37 segment | – | – | –
B1 | – | – | no reduction in collagen-binding | no reduction in collagen-binding | –
B2 | – | – | strong reduction in binding | strong reduction in binding | –
B3 | – | – | strong reduction in binding | strong reduction in binding | –
B4 | – | – | no reduction in collagen-binding | no reduction in collagen-binding | –
B5 | – | – | strong reduction in binding | strong reduction in binding | –
B6 | – | – | strong reduction in binding | strong reduction in binding | –
B7 | – | – | no reduction in collagen-binding | no reduction in collagen-binding | –
B8 | – | – | strong reduction in binding | strong reduction in binding | –
B9 | – | – | strong reduction in binding | strong reduction in binding | –
B10 | – | – | strong reduction in binding | strong reduction in binding | –
B11 | – | – | – | – | 2900 nM
